{"data": "Measurements collected from several papers", "target": "High affinity nerve growth factor receptor (NTRK1, Homo sapiens, UniProt P04629)", "note": "Lines come from different studies, so protocols differ."}
{"Compound": "COc1ccc2oc(-c3ccc4nc(N)oc4c3)c/c(=N\\c3ccccc3NC(=O)CCN)c2c1", "read-out": "binding", "concentration": "1 µM", "endpoint": "remaining binding", "value": "88%"}
{"Compound": "CO[C@@H]1[C@H](N(C)C(=O)c2ccccc2)C[C@H]2O[C@]1(C)n1c3ccccc3c3c4c(c5c6ccccc6n2c5c31)C(=O)NC4", "read-out": "enzyme activity", "action": "inhibitor", "concentration": "1 µM", "endpoint": "inhibition", "value": "98%"}
{"Compound": "CCCCC(=O)Nc1ccc(-c2ccc3ncn(CCC)c(=O)c3c2)cn1", "read-out": "binding", "method": "competition with immobilised ligand", "concentration": "0.5 µM", "endpoint": "remaining binding", "value": "99%"}
{"Compound": "CN(C)C(=O)c1cc2cnc(Nc3ccc(-c4ccc5c(=O)cc(N6CCOCC6)oc5c4)cc3)nc2n1C1CCCC1", "read-out": "binding", "method": "competition with immobilised ligand", "concentration": "1 µM", "endpoint": "remaining binding", "value": "3.7%"}
{"Compound": "N#Cc1ccc(NC(=O)Nc2ccccc2)cc1", "read-out": "cell-free assay", "method": "competition with immobilised ligand", "concentration": "25 µM", "endpoint": "remaining binding", "value": "55%"}
{"Compound": "COc1ccc2[nH]c3c4[nH]c5ccc(OC)cc5c4c4c(c3c2c1)C(=O)NC4=O", "read-out": "binding", "method": "competition with immobilised ligand", "concentration": "1 µM", "endpoint": "remaining binding", "value": "40%"}
{"Compound": "C=CC(=O)N1CCC([C@@H]2CCNc3c(C(N)=O)c(-c4ccc(Oc5ccccc5)cc4)nn32)CC1", "read-out": "cell-free assay", "concentration": "1 µM", "endpoint": "inhibition", "value": "47%"}
{"Compound": "C[C@H]1CC[C@H](n2c3cnccc3c3cnc(Nc4ccc5c(n4)CCN(C(=O)CO)C5)nc32)CC1", "read-out": "cell-free assay", "method": "competition with immobilised ligand", "concentration": "1 µM", "endpoint": "remaining binding", "value": "18%"}
{"Compound": "C1=C/COCc2cc(ccc2OCCN2CCCC2)Nc2nccc(n2)-c2cccc(c2)COC/1", "read-out": "binding", "concentration": "0.1 µM", "endpoint": "remaining binding", "value": "10%"}
